From ChEMBL document CHEMBL1157289, “Antiparasitic activity of some xanthones and biflavonoids from the root bark of Garcinia livingstonei” (J Nat Prod, 2006) come the findings set out here.

The test system of data set [1] is Trypanosoma brucei brucei. Put plainly: Antitrypanosomal activity against Trypanosoma brucei brucei. Type of data set: functional, organism-based.
In data set [2] the test system is Trypanosoma cruzi. The data set is described as follows: Antitrypanosomal activity against Trypanosoma cruzi in mouse peritoneal macrophages. Type of data set: functional, organism-based. An outline of the steps:
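Primary mouse peritoneal macrophages, 30 000/well, infected after 24 h with about 10 000 trypomastigotes alongside 4-fold drug dilutions. 7 days at 37 °C, 5% CO2.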

Another data set relates to Leishmania infantum. The data set is described as follows: Antileishmanial activity against Leishmania infantum MHOM/MA(BE)/67 amastigotes in mouse peritoneal macrophages. Type of data set: functional, organism-based. The method in brief: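 Amastigotes from serially passaged Syrian hamster infection; macrophages elicited by intraperitoneal 2% starch, harvested 24-48 h later. 5-day incubation; Giemsa-stained microscopic count; % reduction of parasite burden vs control, IC50 determined.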

A further data set concerns Plasmodium falciparum. Put plainly: Antiplasmodial activity against chloroquine-sensitive Plasmodium falciparum Ghana by LDH reporter assay. The format is functional, organism-based.
A further data set deals with MRC5. Put plainly: Cytotoxicity against human MRC5 cells by alamar-blue assay. Type of data set: cell-based. An outline of the steps:
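Cells seeded at 5000/well, washed after 24 h, then given 4-fold dilutions in RPMI + 5% FCS, final DMSO below 0.5%. 7 days at 37 °C, 5% CO2, untreated controls included.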
(In general: Alamar Blue is a resazurin reagent that responds to reducing activity.)

The subject of data set [3] is Trypanosoma cruzi. Put plainly: Antitrypanosomal activity against Trypanosoma cruzi trypomastigotes assessed as immobilized trypomastigotes after 48 hrs. The format is functional.
A short description of data set [4]: Cytotoxicity in Leishmania infantum MHOM/MA(BE)/67 amastigotes infected mouse peritoneal macrophages. The format is cell-based. The conditions noted are these: macrophage.

Usually IC50 stands for the concentration that inhibits the measured activity by half. High values mean a need for much substance, low ones inhibition by little substance. `CC(C)=CCc1cc(O)c2c(=O)c3cccc(O)c3oc2c1O`: the concentration for half-maximal inhibition (IC50) in data set [1] is 0.87 µM; with Trypanosoma cruzi [2], 7 µM; in the data set with Leishmania infantum, 27 µM; with Plasmodium falciparum it was 10 µM; in the data set on MRC5, greater than 32 µM.
For `CC(C)=CCCC1(C)C=Cc2c(cc(O)c3c(=O)c4cccc(O)c4oc23)O1` (stereo not drawn) the same measures were 5 µM, 8 µM, greater than 64 µM, 52 µM and greater than 64 µM.
For `C=CC(C)(C)c1cc(O)c2oc3c4c(ccc3c(=O)c2c1O)C=CC(C)(C)O4`, the MC100 in the data set on Trypanosoma cruzi [3] was 8 µM.
`CC(C)=CCC/C(C)=C/Cc1c(O)cc(O)c2c(=O)c3cccc(O)c3oc12`: the IC50 in data set [1] is 2 µM; in the data set on Trypanosoma cruzi [2], 5.7 µM; in the data set on Leishmania infantum, greater than 64 µM; in the data set on Plasmodium falciparum, 59 µM; in the data set with MRC5 it was greater than 64 µM.
For `COc1ccc([C@@H]2CC(=O)c3c(O)cc(O)c([C@@H]4C(=O)c5c(O)cc(O)cc5O[C@H]4c4ccc(O)cc4)c3O2)cc1`, the IC50 in data set [1] was 28.3 µM; with Trypanosoma cruzi [2], 34.7 µM; with Leishmania infantum, greater than 64 µM; in the data set with Plasmodium falciparum, 6 µM; in the data set with MRC5 it was 38 µM.
With `CC1=C[C@H](c2cc(O)c3c(=O)c4cccc(O)c4oc3c2O)[C@](C)(/C=C/c2cc(O)c3c(=O)c4cccc(O)c4oc3c2O)CC1` [GARCILIVIN A], the IC50 in data set [1] was found to be 0.4 µM; in the data set with Trypanosoma cruzi [2], 4 µM; in the data set with Leishmania infantum, 32 µM; in the data set with Plasmodium falciparum, 6.7 µM; in the data set with MRC5, 2 µM. For the same compound, the Activity result in data set [4] is reported as “Toxic”.
As for `CC1=C[C@@H](c2cc(O)c3c(=O)c4cccc(O)c4oc3c2O)[C@](C)(/C=C/c2cc(O)c3c(=O)c4cccc(O)c4oc3c2O)CC1` [GARCIVILIN C], the IC50 in data set [1] is 7.7 µM; with Trypanosoma cruzi [2] it was 39.2 µM; with Leishmania infantum, greater than 64 µM; with Plasmodium falciparum, greater than 64 µM; with MRC5 it was 52.3 µM.
In turn, `O=C1c2c(O)cc(O)cc2O[C@H](c2ccc(O)cc2)[C@H]1c1c(O)cc(O)c2c(=O)cc(-c3ccc(O)c(O)c3)oc12` [MORELLOFLAVONE] yielded an IC50 in the data set with MRC5 greater than 64 µM.
